# Only some compounds are listed: those with a hit (about 2.3% of all), similar ones and a draw of the others.
# Arbovirus inh = antivirals against arbovirus infection | arbovirus infection cell-based antiviral screen | 200,000 tested, 0.37% active | inhibition, % at 10 µM; in the data active means inhibition above about 30%
# RAM network inh = inhibitors of the yeast RAM network. inhibition, % at 50 µM. 190,000 tested, 1.8% active. AID 868. S. cerevisiae dse1pr::URA3 reporter, 5-FOA growth OD615, 2 d; analog-sensitive cbk1-as2 kinase mutant strain;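 active means inhibition above a set limit, 3 SD over mean compound inhibition, cut at about 8.4% in these data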;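 further: 0% = DMSO-only wells with no growth and 100% = 10 µM 1-NA-PP1 full growth; inhibition rescues growth on 5-FOA so higher OD means more RAM inhibition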
# ABCG2 block = human ABCG2 inhibition, ABCB1 as counter-screen; Q9UNQ0; IgMXP3 cells, JC-1 efflux, flow cytometry; inhibition, % at 6.6 µM; 190,000 tested, 0.1% active; AID 1325;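 active means inhibition above 80%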;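 further: 0% = DMSO and 100% = nicardipine control wells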
#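 test system = two drug-resistant human cell lines, ABCG2 and ABCB1 | amount = 3 million cells/mL final, two lines in 1:1 ratio | reagent = JC-1 transporter substrate | doses = one concentration, 6.6 µM final | incubation = 10 min at 25 °C | signal = flow cytometric JC-1 green MFI at 530 nm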
# ABCB1 block = human ABCB1 inhibition, ABCG2 as counter-screen; P08183; CCRF-Adr cells, JC-1 efflux, flow cytometry; inhibition, % at 6.6 µM; AID 1326; 190,000 tested, 0.067% active; in the data active means inhibition above about 40%;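 further: 0% = vehicle and 100% = reference inhibitor; higher value means more JC-1 retained so stronger ABCB1 efflux block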
# Target sequence (P08183 whole entry, looked up): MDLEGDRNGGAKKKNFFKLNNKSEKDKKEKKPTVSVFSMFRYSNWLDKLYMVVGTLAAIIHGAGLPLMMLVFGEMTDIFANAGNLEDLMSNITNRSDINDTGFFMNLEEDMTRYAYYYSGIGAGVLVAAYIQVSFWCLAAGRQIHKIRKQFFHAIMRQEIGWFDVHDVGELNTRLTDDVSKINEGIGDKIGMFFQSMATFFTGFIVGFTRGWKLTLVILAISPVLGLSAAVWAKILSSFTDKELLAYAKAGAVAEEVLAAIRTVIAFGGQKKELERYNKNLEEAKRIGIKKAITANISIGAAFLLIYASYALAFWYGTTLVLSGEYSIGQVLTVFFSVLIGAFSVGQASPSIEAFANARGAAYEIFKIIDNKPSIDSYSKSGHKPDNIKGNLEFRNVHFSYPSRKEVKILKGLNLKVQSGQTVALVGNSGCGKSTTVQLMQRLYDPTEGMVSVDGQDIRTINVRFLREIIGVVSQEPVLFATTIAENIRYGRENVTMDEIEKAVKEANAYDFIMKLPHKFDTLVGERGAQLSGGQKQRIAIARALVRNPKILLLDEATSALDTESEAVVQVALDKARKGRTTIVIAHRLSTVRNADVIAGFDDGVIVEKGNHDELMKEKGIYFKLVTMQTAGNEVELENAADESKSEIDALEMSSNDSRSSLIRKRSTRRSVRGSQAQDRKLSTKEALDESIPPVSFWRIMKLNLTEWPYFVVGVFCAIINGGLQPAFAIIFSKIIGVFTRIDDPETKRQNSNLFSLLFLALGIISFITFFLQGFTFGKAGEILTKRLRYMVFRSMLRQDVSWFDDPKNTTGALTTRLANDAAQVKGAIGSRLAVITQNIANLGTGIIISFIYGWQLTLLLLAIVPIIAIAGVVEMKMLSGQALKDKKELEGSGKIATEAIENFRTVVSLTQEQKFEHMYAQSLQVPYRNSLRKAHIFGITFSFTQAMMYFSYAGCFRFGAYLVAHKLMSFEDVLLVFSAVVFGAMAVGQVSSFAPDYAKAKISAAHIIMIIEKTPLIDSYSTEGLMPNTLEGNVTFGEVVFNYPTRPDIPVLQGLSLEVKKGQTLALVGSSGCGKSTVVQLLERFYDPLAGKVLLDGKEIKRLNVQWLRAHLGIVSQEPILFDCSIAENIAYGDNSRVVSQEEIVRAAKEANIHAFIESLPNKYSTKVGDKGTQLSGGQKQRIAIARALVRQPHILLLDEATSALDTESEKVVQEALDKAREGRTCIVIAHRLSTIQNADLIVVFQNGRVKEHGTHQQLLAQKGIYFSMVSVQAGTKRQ
# RAM efflux-def = RAM network inhibition, efflux-deficient strain; shares compounds with RAM network inh; S. cerevisiae efflux-deficient reporter strain, 5-FOA growth OD615, 2 days; max inhibition, %; 1,200 tested, under 10 active; call rule not given here;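 further: plate controls were vehicle for no effect and reference inhibitor for full effect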
# * = called active by the depositor; nt = no result shown.
SMILES,Arbovirus inh,RAM network inh,ABCG2 block,ABCB1 block,RAM efflux-def
Cc1nn(-c2ccccc2)c(C)c1NC(=O)COc1ccc(Br)cc1Cl,-4,5,0,0,nt
Cc1[nH]c(=O)[nH]c(=O)c1S(=O)(=O)N1CCN(c2ccccc2F)CC1,-9,1,0,0,nt
Cc1ccccc1-n1c(C)nnc1SCc1nc2ccccc2s1,14,1,4,1,nt
O=C(CSc1nc2ccccc2c(=O)n1CCC(=O)N1CCCCC1)NCc1ccccc1,17,18*,0,0,2
CCOC(=O)c1cnn(-c2ccccc2)c1-n1cccc1C(=O)C(=O)Nc1ccccc1C(F)(F)F,-3,14*,1,0,3
COc1ccc(NC(=O)c2nc3ccccc3s2)cc1,-4,2,2,nt,nt
O=C(CSc1ccc(Cl)cc1)N1CCN(c2ccc([N+](=O)[O-])cc2Cl)CC1,11,14*,23,0,5
CCn1c(SCC(=O)N(C(C)C)C(C)C)nnc1-c1cc2ccccc2cc1O,-4,1,2,-2,nt
Cc1noc(NS(=O)(=O)c2ccc(N/C=C/C(=O)c3ccncc3)cc2)c1C,-1,6,1,0,nt
CN(C)S(=O)(=O)c1cccc(NC(=O)c2cc3c(=O)n4ccccc4nc3s2)c1,10,2,-16,-2,nt
O=C(O)c1ccc2c(c1)C(=O)N(C(Cc1ccc(O)cc1)C(=O)O)C2=O (stereo not drawn),9,0,0,0,nt
COc1ccccc1OC(=O)CCN1c2ccccc2Sc2ccccc21,11,14*,-5,-1,6
CCN(CC)C(=O)c1sc(N)c(C(=O)OC(C)C)c1C,-3,0,4,0,nt
CC(C)[C@H](Nc1nc(-c2ccccc2)nc2c1oc1ccccc12)C(=O)O,0,2,0,0,nt
COC(=O)CN1C(=S)N(c2ccc(OC)cc2)C(=O)/C1=C/c1ccc(N2CCOCC2)cc1,-3,4,1,0,nt
Cc1cc(S(=O)(=O)N(Cc2ccccc2)Cc2ccc(N(C)C)cc2)ccc1-n1cnnn1,0,0,18,3,nt
CCCC(=O)C1=C(O)C(C(=O)OC)C(C)(C)CC1=Nc1cccc2ccccc12 (stereo not drawn),-14,12*,2,1,4
CCOCC(=O)Nc1cc(C(=O)OC)ccc1C(=O)OC,3,2,6,1,nt
CCc1nnc(NC(=O)[C@@H](NC(=O)c2cc(OC)cc(OC)c2)C(C)C)s1,-9,1,6,1,nt
O=C(OC1CCOC1=O)c1ccc2ncsc2c1 (stereo not drawn),3,0,0,0,nt
COc1ccc(C(=O)NNC(=O)C(Cc2ccc(O)cc2)NC(=O)c2ccccc2NC(=O)c2ccc(OC)cc2)cc1 (stereo not drawn),-9,12*,-3,-1,4
Cc1cc(C(=O)CSc2ccc(Cl)cc2)cc(C)c1OC(=S)N(C)C,7,12*,2,1,5
CCCCSC1=N/C(=C/c2ccsc2)C(=O)N1c1ccccc1,2,16*,8,1,3
CCCn1nc([N+](=O)[O-])c(C(C#N)c2nc3ccccc3s2)c(Cl)c1=O (stereo not drawn),-36,6,1,1,nt
CN(C)c1ccc(N=Nc2ccccc2C(=O)OCC(=O)NCC2CCCCC2)cc1,-18,25*,50,4,3
SMILES,Arbovirus inh,RAM network inh,ABCG2 block,ABCB1 block,RAM efflux-def
CCCCCOc1ccccc1C(=O)NCC(=O)O,-4,-1,0,0,nt
CC(C)C[C@H](NC(=O)c1ccc(OC2CCN(C(=O)C3CC3)CC2)cc1)C(N)=O,13,1,9,1,nt
CCSC1=N/C(=C/c2ccsc2)C(=O)N1c1ccccc1,-1,12*,2,0,3
COc1cccc(-c2nn(C)c3sc(C(=O)NCc4ccc5c(c4)OCO5)cc23)c1,-11,4,5,1,nt
CCOC(=O)c1cc2c(=O)n3ccccc3nc2n(CCOC)c1=NC(=O)c1c(-c2c(F)cccc2Cl)noc1C,-23,3,18,13,nt
COc1ccc(Cn2nnnc2C(c2cc3ccc(OC)cc3[nH]c2=O)N2CCCCCC2)cc1 (stereo not drawn),7,2,2,1,nt
CCC(=O)Nc1cccc(-c2csc(-c3ccccc3)n2)c1,-36,3,8,-4,nt
CSc1nc2ccccc2cc1/C=C(\C#N)c1cccc(C)c1,-15,13*,3,0,5
CCCCn1c(SCC(=O)Nc2ccccc2C(F)(F)F)nc2ccsc2c1=O,0,11*,21,2,3
O=C(NC(=S)Nc1ccc(Oc2ccc(Cl)cc2)cc1)c1ccccc1,-21,17*,-1,0,4
CC1(C)CC(=O)/C(=C(\O)c2ccccc2)C(=NCCO)C1,4,1,0,0,nt
CSc1ncc(Cl)c(C(=O)NCc2ccc3c(c2)OCO3)n1,-6,3,1,0,nt
CC1=C(C(=O)Nc2ccccc2)C(c2ccc(Cl)cc2)n2c(s/c(=C/c3cccc(OCC(=O)O)c3)c2=O)=N1 (stereo not drawn),4,4,-4,-1,nt
Nc1ccc(O)cc1C(=O)OCC(=O)C12CC3CC(CC(C3)C1)C2,3,0,-2,-1,nt
CCn1c(=O)c(C(=O)NCCc2ccccc2)c(O)c2ccccc21,-24,12*,4,1,4
CC(=O)Nc1sc2c(c1C#N)CCC(C)C2 (stereo not drawn),-5,0,1,0,nt
CCc1sc(C(=O)Nc2cc(Cl)ccc2N2CCCCC2)cc1C,6,14*,3,1,4
COc1ccc(-n2nnc3c(SCC(=O)OCc4ccccc4)ncnc32)cc1,20,14*,2,0,3
C=C(C)COc1ccc(-c2[nH]ncc2-c2ccc(OC)c(OC)c2)c(O)c1,-15,14*,7,1,2
COCCCNC(=O)CN1C(=O)CSc2ncccc21,-2,0,2,1,nt
C=CCN1C(=O)/C(=C\c2cc(Br)c(OCc3ccccn3)c(OC)c2)SC1=S,7,19*,5,1,2
CCOC(=O)C1=C(O)/C(=C/c2ccc(OCC(=O)O)c(OC)c2)SC1=Nc1ccc(OC)cc1,4,14*,-2,-1,9
Nc1nn2c(-c3ccccc3)cc(=O)[nH]c2c1N=Nc1ccc(Br)cc1,-9,14*,0,5,2
CC(NC(=O)COC(=O)/C(=C/c1cccs1)c1cccs1)c1ccccc1 (stereo not drawn),3,14*,1,0,1
COc1ccc(NC(=O)CSc2nc3ccccc3c(=O)n2CCNC(C)=O)c(OC)c1,0,12*,2,0,1
COc1ccc(N2CCN(S(=O)(=O)c3ccc(OC)cc3)CC2)cc1,8,4,-1,2,nt
CC(C)COC(=O)/C(C#N)=C/c1cn(Cc2ccccc2)c2ccccc12,4,19*,18,3,11
O=C(CSc1nnc(-c2ccc(Cl)s2)o1)N1CCCc2ccccc21,2,14*,11,0,2
O=S(=O)(c1cccc2cccnc12)N1CCN(c2ccccn2)CC1,-2,1,2,2,nt
COc1ccc(CN(CCC(c2ccccc2)c2ccco2)C(=O)c2ccco2)cc1 (stereo not drawn),11,13*,-2,1,4

# Source: PubChem BioAssay
